In one assay the test system is Trypanosoma cruzi. The assay is described as follows: Antitrypanosomal activity against Trypanosoma cruzi trypomastigotes in CD1 mouse macrophage. It counts as functional. Conditions: read-out: ED50 (the source's name). Summed up: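 Starch-induced CD1 peritoneal macrophages plated at 4 × 10^5/mL, infected after 24 h with T. cruzi Tulahuan LAC-Z trypomastigotes. 24 h later, drug exposure for 3 days. ED50 by curve fitting.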

The subject of assay [1] is Plasmodium falciparum. Briefly: Antimalarial activity against Plasmodium falciparum 3D7. It counts as functional, organism-based. Summed up: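 Synchronized ring-stage 3D7 culture at 1% parasitemia in RPMI 1640, 5% hematocrit, 37 °C, 5% CO2. Top final drug concentration 30 µg/mL. After 24 h, (3H)-hypoxanthine added (0.2 µCi/well), then 48 h further incubation. Plates freeze/thawed and harvested, and hypoxanthine uptake counted. ED50 by curve fitting.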

For the next assay, the system named is KB. The assay is described as follows: Cytotoxicity against KB cell line. To be noted: Homo sapiens, read-out: TD50 (the source's name). It counts as functional.
The test system of assay [2] is Trypanosoma brucei rhodesiense. Briefly: Antitrypanosomal activity against Trypanosoma brucei rhodesiense trypomastigotes. It counts as functional. To be noted: read-out: ED50 (the source's name). Summed up: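 Bloodstream-form STIB900 trypomastigotes grown in HMI-18 + 15% HIFCS at 37 °C, 5% CO2. Seeded at 2 × 10^5/mL onto drug dilutions (top 30 µg/mL) for 72 h. Alamar Blue read 5-6 h later by fluorescence (ex/em 530/585 nm). ED50 by curve fitting.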

The test system of assay [3] is Plasmodium falciparum. Briefly: Antimalarial activity against Plasmodium falciparum K1. It counts as functional, organism-based. Conditions: read-out: ED50 (the source's name).
The subject of the next assay is Leishmania donovani. Briefly: Antileishmanial activity against Leishmania donovani amastigotes in CD1 mouse macrophage. It counts as functional, organism-based. To be noted: read-out: ED50 (the source's name). A digest of the protocol:
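Peritoneal macrophages from starch-induced CD1 mice, kept 24 h in RPMI1640 + 10% HIFCS at 37 °C, 5% CO2. Infected with L. donovani MHOM/ET/67/L82 amastigotes from hamster spleen at 5 parasites:1 macrophage. After 24 h, drug exposure for 5 days, overlay replaced day 3. Top concentration 30 µg/mL, quadruplicate. Slides methanol-fixed, Giemsa-stained, counted microscopically. ED50 by curve fitting.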

Where [4] appears, read: read-out: ED50 (the source's name).

The structures appear in SMILES notation.

Take `COC(=O)CCCCNC(=O)[C@@H](C)[C@H]1CC[C@H]2C3CC=C4C[C@@H](OC(C)=O)CC[C@]4(C)[C@H]3CC[C@]12C` (stereo partly drawn): the EC50 was 2.43 µM with Trypanosoma cruzi; 0.74 µM in the assay with Plasmodium falciparum [1] (setting [4]); 3.01 µM in assay [2]; 8.43 µM with Plasmodium falciparum [3]; above 60 µM with Leishmania donovani. Besides, the CC50 with KB was above 598 µM.

Take `COC(=O)[C@H](CCCCNC[C@@H](C)[C@H]1CC[C@H]2C3CC=C4C[C@@H](OC(C)=O)CC[C@]4(C)[C@H]3CC[C@]12C)NC(=O)OCc1ccccc1` (stereo partly drawn): the EC50 in the assay on Trypanosoma cruzi is below 1.71 µM; in the assay on Plasmodium falciparum [1] (setting [4]), 0.799 µM; in assay [2], 0.753 µM; in the assay on Plasmodium falciparum [3] it was 0.215 µM. For the same compound, the CC50 in the assay with KB is 5.35 µM.

Take `COC(=O)CCCCCCCNC[C@@H](C)[C@H]1CC[C@H]2C3CC=C4C[C@@H](O)CC[C@]4(C)[C@H]3CC[C@]12C` (stereo partly drawn): the EC50 in the assay with Trypanosoma cruzi was found to be 2.64 µM; in the assay with Plasmodium falciparum [1] (setting [4]), 0.349 µM; in assay [2], 0.308 µM; with Plasmodium falciparum [3], 0.062 µM. The CC50 in the assay on KB was determined as 6.17 µM.

Regarding `COC(=O)CNC[C@@H](C)[C@H]1CC[C@H]2C3CC=C4C[C@@H](O)CC[C@]4(C)[C@H]3CC[C@]12C` (stereo partly drawn), the EC50 in the assay on Trypanosoma cruzi is below 2.75 µM; in the assay with Plasmodium falciparum [1] (setting [4]) it was 40.6 µM; in assay [2], 4.91 µM; in the assay on Plasmodium falciparum [3], 22.2 µM. Further, in the assay on KB, the CC50 worked out at 45 µM.

Regarding `C[C@H](CNCCCC[C@H](NC(=O)OCc1ccccc1)C(=O)O)[C@H]1CC[C@H]2C3CC=C4C[C@@H](O)CC[C@]4(C)[C@H]3CC[C@]12C` (stereo partly drawn), the EC50 in the assay on Trypanosoma cruzi was 9.52 µM; with Plasmodium falciparum [1] (setting [4]), 16.7 µM; in assay [2] it was above 50 µM; with Plasmodium falciparum [3], 6.29 µM. For the same compound, the CC50 in the assay on KB is above 504 µM.

Regarding `COC(=O)CCCNC[C@@H](C)[C@H]1CC[C@H]2C3CC=C4C[C@@H](O)CC[C@]4(C)[C@H]3CC[C@]12C` (stereo partly drawn), the EC50 in the assay with Trypanosoma cruzi is below 2.57 µM; with Plasmodium falciparum [1] (setting [4]), 7.53 µM; in assay [2] it was 5.05 µM; in the assay with Plasmodium falciparum [3], 1.95 µM. Also, the CC50 in the assay with KB was determined as 1.55 µM.

Turning to `CC(=O)O[C@H]1CC[C@@]2(C)C(=CCC3[C@@H]4CC[C@H]([C@H](C)C(=O)NCCCC[C@H](NC(=O)OCc5ccccc5)C(=O)OCc5ccccc5)[C@@]4(C)CC[C@@H]32)C1` (stereo partly drawn), the EC50 was above 24 µM in the assay on Trypanosoma cruzi, 3.4 µM in the assay on Plasmodium falciparum [1] (setting [4]), 0.01 µM in assay [2] and above 40 µM in the assay on Leishmania donovani. The CC50 in the assay with KB is above 400 µM.

Turning to `COC(=O)CCCCCNC[C@@H](C)[C@H]1CC[C@H]2C3CC=C4C[C@@H](O)CC[C@]4(C)[C@H]3CC[C@]12C` (stereo partly drawn), the EC50 is below 2.41 µM in the assay on Trypanosoma cruzi, 1.31 µM with Plasmodium falciparum [1] (setting [4]), 2.15 µM in assay [2] and 0.5 µM in the assay with Plasmodium falciparum [3]. Also, in the assay with KB, the CC50 was determined as 6.09 µM.

As to `COC(=O)CCNC[C@@H](C)[C@H]1CC[C@H]2C3CC=C4C[C@@H](OC(C)=O)CC[C@]4(C)[C@H]3CC[C@]12C` (stereo partly drawn), the EC50 in the assay with Trypanosoma cruzi was 28.9 µM; with Plasmodium falciparum [1] (setting [4]) it was above 65.3 µM; in assay [2] it was 0.302 µM; with Leishmania donovani it was 22.8 µM. Further, the CC50 in the assay with KB was found to be 17.4 µM.

Consider `C[C@H](CNCC[C@H](NC(=O)OC(C)(C)C)C(=O)O)[C@H]1CC[C@H]2C3CC=C4C[C@@H](O)CC[C@]4(C)[C@H]3CC[C@]12C` (stereo partly drawn), for which the EC50 with Trypanosoma cruzi is below 2.08 µM; in the assay with Plasmodium falciparum [1] (setting [4]) it was 36.6 µM; in assay [2], above 56 µM; with Plasmodium falciparum [3] it was 38.1 µM. Besides, the CC50 in the assay with KB is above 563 µM.

On to `CC(=O)O[C@H]1CC[C@@]2(C)C(=CCC3[C@@H]4CC[C@H]([C@H](C)CNCCCCCC(=O)O)[C@@]4(C)CC[C@@H]32)C1` (stereo partly drawn), for which the EC50 in the assay with Trypanosoma cruzi was above 62 µM; with Plasmodium falciparum [1] (setting [4]) it was above 62 µM; in assay [2], 55.2 µM; with Leishmania donovani it was above 62 µM. For the same compound, the CC50 in the assay on KB was 433 µM.

For the compound `COc1cc([C@@H]2c3cc4c(cc3[C@H](O)[C@H]3COC(=O)[C@H]23)OCO4)cc(OC)c1OC` [PODOFILOX], the CC50 with KB was determined as 0.001 µM. Moreover, the EC50 in the assay with Plasmodium falciparum [3] turned out to be 0.1 µM.

For `COC(=O)CCCCCCNC[C@@H](C)[C@H]1CC[C@H]2C3CC=C4C[C@@H](OC(C)=O)CC[C@]4(C)[C@H]3CC[C@]12C` (stereo partly drawn), the EC50 was 53.5 µM in the assay with Trypanosoma cruzi, 3.49 µM in the assay with Plasmodium falciparum [1] (setting [4]), 0.025 µM in assay [2] and 9.5 µM with Leishmania donovani. In addition, the CC50 in the assay on KB is 11.2 µM.

Take `C[C@H](CNCCCC(=O)O)[C@H]1CC[C@H]2C3CC=C4C[C@@H](O)CC[C@]4(C)[C@H]3CC[C@]12C` (stereo partly drawn): the EC50 was 47.3 µM in the assay with Trypanosoma cruzi, 56.5 µM in the assay with Plasmodium falciparum [1] (setting [4]), 14.4 µM in assay [2] and above 72 µM with Leishmania donovani. For the same compound, in the assay with KB, the CC50 amounted to 451 µM.

As for `CC(=O)O[C@H]1CC[C@@]2(C)C(=CCC3[C@@H]4CC[C@H]([C@H](C)CNCCCC[C@H](NC(=O)OCc5ccccc5)C(=O)OCc5ccccc5)[C@@]4(C)CC[C@@H]32)C1` (stereo partly drawn), the EC50 in the assay on Trypanosoma cruzi is 1.71 µM; in the assay with Plasmodium falciparum [1] (setting [4]), 0.839 µM; in assay [2], 0.619 µM; in the assay on Plasmodium falciparum [3], 0.069 µM. The CC50 in the assay with KB came to 29.8 µM.

On to `CC(=O)O[C@H]1CC[C@@]2(C)C(=CCC3[C@@H]4CC[C@H]([C@H](C)C(=O)NCCC[C@H](NC(=O)OCc5ccccc5)C(=O)O)[C@@]4(C)CC[C@@H]32)C1` (stereo partly drawn), for which the EC50 in the assay with Trypanosoma cruzi was above 47 µM; in the assay on Plasmodium falciparum [1] (setting [4]), above 47 µM; in assay [2] it was 1.7 µM; in the assay on Leishmania donovani, above 47 µM. Moreover, the CC50 in the assay on KB was determined as 147 µM.

Consider `COC(=O)CCCCCCCNC[C@@H](C)[C@H]1CC[C@H]2C3CC=C4C[C@@H](OC(C)=O)CC[C@]4(C)[C@H]3CC[C@]12C` (stereo partly drawn), for which the EC50 was 28.7 µM in the assay on Trypanosoma cruzi, 2.64 µM in the assay on Plasmodium falciparum [1] (setting [4]), 0.098 µM in assay [2] and 14.8 µM with Leishmania donovani. In the assay on KB, the CC50 was determined as 10 µM.

On to `C[C@H](CNCCCCCCC(=O)O)[C@H]1CC[C@H]2C3CC=C4C[C@@H](O)CC[C@]4(C)[C@H]3CC[C@]12C` (stereo partly drawn), for which the EC50 in the assay on Trypanosoma cruzi is 44.9 µM; with Plasmodium falciparum [1] (setting [4]), above 65 µM; in assay [2], 47.6 µM; in the assay with Leishmania donovani it was above 65 µM. For the same compound, the CC50 in the assay with KB worked out at 72 µM.

`COC(=O)CCCNC[C@@H](C)[C@H]1CC[C@H]2C3CC=C4C[C@@H](OC(C)=O)CC[C@]4(C)[C@H]3CC[C@]12C` (stereo partly drawn): the EC50 in the assay on Trypanosoma cruzi is 24.7 µM; in the assay on Plasmodium falciparum [1] (setting [4]), 15.4 µM; in assay [2], 0.012 µM; in the assay with Leishmania donovani, 3.19 µM. Further, the CC50 in the assay with KB came out at 19.2 µM.

Take `C[C@H](C(=O)NCCCC(=O)O)[C@H]1CC[C@H]2C3CC=C4C[C@@H](O)CC[C@]4(C)[C@H]3CC[C@]12C` (stereo partly drawn): the EC50 with Trypanosoma cruzi amounted to 39.8 µM; with Plasmodium falciparum [1] (read-out: EC50) it was 45.6 µM; in assay [2], 49.8 µM; with Leishmania donovani it was 29.2 µM. For the same compound, the CC50 with KB stood at 616 µM.

Consider `COC(=O)CCCCCNC[C@@H](C)[C@H]1CC[C@H]2C3CC=C4C[C@@H](OC(C)=O)CC[C@]4(C)[C@H]3CC[C@]12C` (stereo partly drawn), for which the EC50 turned out to be 20.5 µM in the assay on Trypanosoma cruzi, 7.37 µM in the assay on Plasmodium falciparum [1] (setting [4]), 0.033 µM in assay [2] and 21.9 µM with Leishmania donovani. In addition, the CC50 with KB is 15.6 µM.

The record behind these values is ChEMBL document CHEMBL1137377, “Evaluation of azasterols as anti-parasitics” (J Med Chem, 2006).
